KCC2 mod: KCC2 cotransporter modulators, thallium flux, primary screen, cell-based, HEK293 KCC2, FluoZin-2 fluorescence, MLSMR. AID 1456, 2008. B-score of Tl+ flux slope (higher = more flux/activation; lower = inhibition) at 10 µM. 190,000 tested, 2.2% active. KCC2 cells, thallium flux FluoZin-2 fluorescence;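 active means thallium flux slope and its plate-corrected score both differing from the plate sample mean at a set confidence after two filtering rounds, in either direction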;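 further: slope of fluorescence scaled to starting intensity during 10 to 20 s after thallium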
CHT inh: inhibitors of human choline transporter CHT; CHT-expressing cells, membrane potential dye, choline response; stronger effect = lower value; B-score at 10 µM; 310,000 tested, 0.86% active; AID 488975, 2010;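 active means B-score over 3 SD under the library average, and starting fluorescence ratio not unusually high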;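 further: choline stimulus applied at its EC90 after an EC20 pre-addition; B-score computed on integrated fluorescence ratio after choline addition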
Rad51 HR inh: human RAD51 strand exchange inhibitors, primary screen, biochemical, fluorescence; DNA repair protein RAD51 homolog 1 (Homo sapiens), Q06609; 200,000 tested, 0.085% active; hRad51 DNA strand exchange, fluorescence dequenching; inhibition, % at 10 µM; AID 1385, 2008;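 active means inhibition above 40% at the single screening dose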;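 further: 0% = DMSO control wells and 100% = blanks with heterologous ssDNA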
Target sequence (Q06609 whole entry, looked up): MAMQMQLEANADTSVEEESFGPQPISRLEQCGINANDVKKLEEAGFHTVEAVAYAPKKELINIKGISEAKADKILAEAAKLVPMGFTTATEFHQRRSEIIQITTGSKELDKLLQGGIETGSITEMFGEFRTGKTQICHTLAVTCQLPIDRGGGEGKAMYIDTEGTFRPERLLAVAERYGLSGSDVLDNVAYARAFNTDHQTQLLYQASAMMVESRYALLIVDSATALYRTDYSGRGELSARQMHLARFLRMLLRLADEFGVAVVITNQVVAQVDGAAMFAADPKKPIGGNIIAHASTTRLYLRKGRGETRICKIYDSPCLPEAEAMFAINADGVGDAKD
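Assay system: Human Rad51 nucleoprotein filaments preassembled on unlabelled ssDNA | Reagent: Donor/quencher-labelled 47-bp dsDNA substrate | Doses: One concentration, 10 µM final | Times: 37 °C 15-min filament assembly, 30-min compound preincubation, 15-min exchange | Technique: Fluorescein emission 520 nm, excitation 485 nm | Benchmarks: Plate control and blank wells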
CHT PAM: CHT positive allosteric modulators, primary screen, cell-based, membrane potential dye, choline EC20. 310,000 tested, 0.49% active. B-score at 10 µM. CHT-expressing cells; stronger effect = higher value; LV-AA mutant CHT in HEK293 cells;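 active means initial fluorescence not abnormally high and integrated response B-score, plate-corrected, over 3 SD above library mean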
KCC2 secondary: KCC2 modulators in sodium-free buffer, confirmation, cell-based, HEK293 KCC2, thallium flux, secondary assay; normalised thallium flux (F/F0 slope) at 10 µM; 3,700 tested, 15% active; shares compounds with KCC2 mod; FluoZin2 fluorescence; stronger effect = higher value;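 active means thallium flux slope above the same plate's solvent-only control mean plus 3 SD; inconclusive means the two replicate wells disagree; inactive means no significant difference from solvent-only control wells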
KCC2 bumet counter: thallium flux persisting under bumetanide in KCC2 cells, confirmation, counter-screen for KCC2 modulator project, cell-based, HEK293 KCC2, FluoZin2, secondary assay 3 | normalized thallium flux at 10 µM | 3,700 tested, 49% active | HEK293-KCC2 + bumetanide/ouabain; stronger effect = higher value | shares compounds with KCC2 mod;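 active means thallium entry rate above the same plate's blocked-transporter control wells by more than 3 SD; inconclusive means the two repeat wells disagree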;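 further: raw slope of fluorescence over initial fluorescence between 10 and 20 s after thallium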
KCC2 secondary2: KCC2 modulators without ouabain present, confirmation, cell-based, HEK293 KCC2, thallium flux, FluoZin2, secondary assay 2; shares compounds with KCC2 mod; thallium flux FluoZin2 fluorescence; actives lie on both sides; F/F0 rise rate, 10–20 s post-thallium; normalized thallium flux at 10 µM; 3,700 tested, 23% active; AID 1715, 2009;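 active means thallium flux slope more than 3 SD above or below the plate's solvent-only control mean, mostly below; inconclusive means the two repeat wells disagreed; inactive means no significant shift from solvent-only controls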;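 further: raw slope with 0.1% DMSO as baseline and bumetanide as block control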
HEK counter1: thallium flux modulation in parental HEK cells, confirmation, counter-screen for KCC2 modulator project, cell-based, counterscreen 1; shares compounds with KCC2 mod; HEK293 parental cells, thallium flux FluoZin2, ouabain; baseline-ratio fluorescence slope, 10–20 s after thallium; thallium flux rate (normalised fluorescence) at 10 µM; 3,700 tested, 46% active;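 active means thallium flux rate significantly above the same plate's solvent-only control wells, beyond their mean plus 3 SD; inconclusive means the two replicate wells gave conflicting results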
KCC2 ouabain: KCC2 inhibitors and activators, ouabain retest, confirmation, HEK-KCC2 cells; HEK293-KCC2, thallium flux FluoZin2 fluorescence; bidirectional: low = inhibitor, high = activator; shares compounds with KCC2 mod; AID 1717, 2009; 3,700 tested, 48% active; raw Tl+ flux slope (below DMSO = inhibition, above = activation) at 10 µM;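 active means thallium flux slope beyond 3 SD from same-plate DMSO control mean in most replicates, usually higher, sometimes lower; inconclusive means repeat tests gave conflicting results; inactive means no significant difference from controls in most replicates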;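 further: slope of initial-normalized fluorescence between seconds 10 and 20 after thallium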
HEK counter2: native HEK Tl+ uptake effects, second counter-screen – HEK cells, counterscreen 2, counter-screen for KCC2 modulator project, confirmation; shares compounds with KCC2 mod; HEK293 parental, thallium flux FluoZin-2 fluorescence slope; thallium flux slope at 10 µM; 3,700 tested, 33% active; AID 1718, 2009;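 active means thallium flux slope above the same plate's solvent-control mean plus 3 SD in both duplicate wells; inconclusive means duplicate wells that disagreed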;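 further: run without ouabain in cells lacking the KCC2 cotransporter; slope of fluorescence scaled to its starting value between 10 and 20 s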
Numbers without * were called inactive; i = inactive; u = inconclusive; x = not tested or not shown. Sampled rows, rich in hits. Any-hit rate of the full collection: about 2.6%.

SMILES	KCC2 mod	CHT inh	Rad51 HR inh	CHT PAM	KCC2 secondary	KCC2 bumet counter	KCC2 secondary2	HEK counter1	KCC2 ouabain	HEK counter2
COc1ccc(N2CCN(C(=O)CCNC(=O)Cn3ccc4ccccc4c3=O)CC2)cc1	-1.3	i	-7	i	x	x	x	x	x	x
CC(C1CC2CCC1C2)n1c(-c2cccs2)n[nH]c1=S (stereo not drawn)	72*	i	-7	i	0.019	0.082*	0.042*	0.034*	0.041*	0.032*
Fc1ccc(CCNC(=S)Nc2ccc(F)c(Cl)c2)cc1	-2.8	i	22	i	x	x	x	x	x	x
CCOC(=O)c1cc2c(ccn2C)n1CC(=O)N1CCN(c2ccccc2OC)CC1	-1.1	x	0	x	x	x	x	x	x	x
O=C(Cc1csc(Nc2nc(=S)[nH]c3ccccc23)n1)N1CCN(c2cccc(C(F)(F)F)c2)CC1	12*	i	-9	i	0.007	0.014*	0.036	0.022*	0.027*	0.018*
Cc1ccc(-n2c(CNc3ccc(C)c(Cl)c3)n[nH]c2=S)cc1	3.5*	i	2	i	0.0094	0.084*	0.032	0.011*	0.028	u
O=C1N(Cc2cccc(Cl)c2)C[C@@H]2C[C@@H](c3cccn3-c3nccs3)N3CCC[C@@]123	x	i	-26	i	x	x	x	x	x	x
CCOC(=O)c1ccccc1NC(=O)CSc1nnnn1C1CCCCC1	x	i	x	i	x	x	x	x	x	x
COC(=O)/C=C1/N/C(=N\c2nc(C)cc(C)n2)N(c2ccc(Cl)cc2)C1=O	0.92	i	5	i	x	x	x	x	x	x
CCc1ccc(NC(=S)N2CCC(NC(=O)c3ccccc3OC)CC2)cc1	x	i	x	i	x	x	x	x	x	x
Cc1ccc(OCC(=O)N/N=C\c2cccn2C)c([N+](=O)[O-])c1	x	i	x	i	x	x	x	x	x	x
Cc1nnc(SCC(=O)NC2CCCCC2)s1	-0.12	i	-16	i	x	x	x	x	x	x
COCCOC1CCN(C(=O)C2CCC(=O)N(CCc3ccccc3)C2)CC1 (stereo not drawn)	x	i	x	i	x	x	x	x	x	x
CCc1c(C)sc(NC(=O)c2noc(C)c2[N+](=O)[O-])c1C#N	-0.083	i	-4	i	x	x	x	x	x	x
O=C(O)CC/C(=C\c1ccc(N2CCOCC2)c([N+](=O)[O-])c1)c1nc2ccccc2s1	-8.5*	x	-3	x	0.0057	0.0048	0.021*	0.0074	u	0.011
COc1ccc(C2=CSC3=NCCN23)cc1Cl	x	i	x	i	x	x	x	x	x	x
CCOC(=O)Cn1c(=S)[nH]c2c(oc3ccc(Cl)cc32)c1=O	x	i	-6	i	0.022*	0.041*	0.033	0.02*	0.04*	0.014*
Cc1ccc(NC(=O)/C=C/c2cccs2)c([N+](=O)[O-])c1	-1.5	i	3	i	x	x	x	x	x	x
COC(=O)c1sc(NC(=S)NC(=O)c2ccc(F)cc2)nc1C	0.018	i	-6	i	x	x	x	x	x	x
O=C(CSc1ncnc2c1oc1ccccc12)NC1CCCCC1	-3.8*	i	-14	i	0.0095	0.0057	u	0.0067	0.02*	0.011
Cc1ccc(CSc2nc3sc(C)c(C)c3c(=O)n2Cc2ccco2)cc1	9.4*	i	-1	i	0.0073	0.019*	0.039*	0.024*	0.031*	0.023*
Cc1ccc(NC(=O)c2ccccc2NS(=O)(=O)c2ccc(Cl)s2)cc1	-3.7*	i	15	i	0.0071	u	0.022*	0.0072	u	0.01
COC(=O)c1cccnc1NC(=S)NC1CCCCC1	121*	i	x	i	0.012*	0.13*	0.098*	0.1*	0.098*	0.1*
O=C1c2ccccc2C(=O)N1Cc1cccnc1	-5.4*	i	-12	i	0.0084	0.0058	0.031	0.0072	0.021	u
C=CCNC(=S)N/N=C/c1ccc(C(F)(F)F)cc1	3.5*	i	4	i	0.012	0.016*	0.036	u	u	u
SMILES	KCC2 mod	CHT inh	Rad51 HR inh	CHT PAM	KCC2 secondary	KCC2 bumet counter	KCC2 secondary2	HEK counter1	KCC2 ouabain	HEK counter2
O=C(Cc1ccc(F)cc1)Oc1ccc(C(=S)N2CCCC2)cc1	-4.1*	i	x	i	u	u	0.022*	u	0.013*	0.012
COc1cccc(C(=O)NC(=S)Nc2cccnc2)c1	0.014	i	2	i	x	x	x	x	x	x
Clc1ccc(OCCn2c(-c3ccco3)nc3ccccc32)cc1	-0.059	i	-2	i	x	x	x	x	x	x
CC(=O)c1cccc(NC(=S)NC(=O)c2ccccc2C)c1	2.7	i	-6	i	x	x	x	x	x	x
C=CCn1c(SCC(=O)Nc2ccc3c(c2)OCO3)nnc1-c1ccccc1OC	x	i	x	i	x	x	x	x	x	x
Cn1c(COc2ccccc2)nnc1SCC(=O)NC1CCCC1	x	i	x	i	x	x	x	x	x	x
Cc1ccc(/C=N/NC(=O)c2ccc3nc[nH]c3c2)s1	0.9	i	6	i	x	x	x	x	x	x
O=C(Cn1cnc2c(nnn2Cc2ccccc2F)c1=O)NCc1ccco1	x	i	x	i	0.0093	0.0066	u	0.0081	0.018*	0.011
CN(C)S(=O)(=O)c1ccc(NC(=O)CSc2ncnc3ccccc23)cc1	-4*	i	-22	i	0.008	0.0065	0.026*	0.0072	0.015*	0.011
